Measured values reported in ChEMBL document CHEMBL1240420, “Synthesis and biological evaluation of cinnamido linked pyrrolo[2,1-c][1,4]benzodiazepines as antimitotic agents” (Eur J Med Chem, 2010).

Key:
Type in all cases: functional
M14 = test: Cytotoxicity against human M14 cells after 48 hrs by SRB assay; conditions: M14, 48 h
UACC-257 = test: Cytotoxicity against human UACC257 cells after 48 hrs by SRB assay; conditions: UACC-257, 48 h
SR = test: Cytotoxicity against human SR cells after 48 hrs by SRB assay
NCI-H226 = test: Cytotoxicity against human NCI-H226 cells after 48 hrs by SRB assay; conditions: NCI-H226, 48 h
OVCAR-8 = test: Cytotoxicity against human OVCAR8 cells after 48 hrs by SRB assay; conditions: OVCAR-8, 48 h
SK-OV-3 = test: Cytotoxicity against human SKOV3 cells after 48 hrs by SRB assay; conditions: SK-OV-3, 48 h
KM12 = test: Cytotoxicity against human KM12 cells after 48 hrs by SRB assay; conditions: KM12, 48 h
SF-295 = test: Cytotoxicity against human SF295 cells after 48 hrs by SRB assay; conditions: SF-295, 48 h
SK-MEL-28 = test: Cytotoxicity against human SK-MEL-28 cells after 48 hrs by SRB assay; conditions: SK-MEL-28, 48 h
HCT-116 = test: Cytotoxicity against human HCT116 cells after 48 hrs by SRB assay; conditions: HCT-116, 48 h
NCI-H23 = test: Cytotoxicity against human NCI-H23 cells after 48 hrs by SRB assay; conditions: NCI-H23, 48 h
NCI/ADR-RES = test: Cytotoxicity against human NCI/ADR-RES cells after 48 hrs by SRB assay
MDA-MB-468 = test: Cytotoxicity against human MDA-MB-468 cells after 48 hrs by SRB assay; conditions: MDA-MB-468, 48 h
UO-31 = test: Cytotoxicity against human UO31 cells after 48 hrs by SRB assay; conditions: UO-31, 48 h
OVCAR-5 = test: Cytotoxicity against human OVCAR5 cells after 48 hrs by SRB assay; conditions: OVCAR-5, 48 h
786-0 = test: Cytotoxicity against human 786-0 cells after 48 hrs by SRB assay; conditions: 786-0, 48 h
UACC-62 = test: Cytotoxicity against human UACC62 cells after 48 hrs by SRB assay; conditions: UACC-62, 48 h
RXF 393 = test: Cytotoxicity against human […] cells after 48 hrs by SRB assay; conditions: RXF 393, 48 h
SK-MEL-2 = test: Cytotoxicity against human SK-MEL-2 cells after 48 hrs by SRB assay; conditions: SK-MEL-2, 48 h
OVCAR-3 = test: Cytotoxicity against human OVCAR-3 cells after 48 hrs by SRB assay; conditions: OVCAR-3, 48 h
TK-10 = test: Cytotoxicity against human TK10 cells after 48 hrs by SRB assay; conditions: TK-10, 48 h
SN12C = test: Cytotoxicity against human SN12C cells after 48 hrs by SRB assay
MDA-MB-435 = test: Cytotoxicity against human MDA-MB-435 cells after 48 hrs by SRB assay; conditions: MDA-MB-435, 48 h
CAKI-1 = test: Cytotoxicity against human Caki1 cells after 48 hrs by SRB assay; conditions: CAKI-1, 48 h
COLO 205 = test: Cytotoxicity against human COLO205 cells after 48 hrs by SRB assay; conditions: COLO 205, 48 h
How it was run: (§1)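 Cells were grown in RPMI 1640 with 10% FBS and 2 mM L-glutamine, plated 24 h before dosing, then given continuous 48 h exposure at 0.1, 1, 10 and 100 µM in triplicate wells. Cells were fixed with cold TCA (10% final, 60 min, 4 °C), stained with 0.4% SRB in 1% acetic acid for 20 min, eluted with 10 mM Tris base, and read at 540/690 nm. GI50 was taken from [(Ti−Tz)/(C−Tz)]×100 = 50; three determinations were averaged.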

MDA-MB-231 = test: Cytotoxicity against human MDA-MB-231 cells after 48 hrs by SRB assay; conditions: MDA-MB-231, 48 h
A549 = test: Cytotoxicity against human A549 cells after 48 hrs by SRB assay; conditions: A549, 48 h; how it was run: as §1
IGROV-1 = test: Cytotoxicity against human IGROV1 cells after 48 hrs by SRB assay; conditions: IGROV-1, 48 h
EKVX = test: Cytotoxicity against human EKVX cells after 48 hrs by SRB assay
ACHN = test: Cytotoxicity against human ACHN cells after 48 hrs by SRB assay
DU-145 = test: Cytotoxicity against human DU145 cells after 48 hrs by SRB assay; conditions: DU-145, 48 h
T47D = test: Cytotoxicity against human T47D cells after 48 hrs by SRB assay
NCI-H522 = test: Cytotoxicity against human NCI-H522 cells after 48 hrs by SRB assay; conditions: NCI-H522, 48 h
CCRF-CEM = test: Cytotoxicity against human CCRF-CEM cells after 48 hrs by SRB assay
HT-29 = test: Cytotoxicity against human HT-29 cells after 48 hrs by SRB assay; conditions: HT-29, 48 h
SF-539 = test: Cytotoxicity against human SF539 cells after 48 hrs by SRB assay; conditions: SF-539, 48 h
K562 = test: Cytotoxicity against human K562 cells after 48 hrs by SRB assay; conditions: K562, 48 h
[1] = Cytotoxicity against human Hs 578T cells after 48 hrs by SRB assay
SW-620 = test: Cytotoxicity against human SW620 cells after 48 hrs by SRB assay; conditions: SW-620, 48 h
NCI-H460 = test: Cytotoxicity against human NCI-H460 cells after 48 hrs by SRB assay; conditions: NCI-H460, 48 h
U-251 = test: Cytotoxicity against human U251 cells after 48 hrs by SRB assay; conditions: U-251, 48 h
HCC 2998 = test: Cytotoxicity against human HCC2998 cells after 48 hrs by SRB assay; conditions: HCC 2998, 48 h
SK-MEL-5 = test: Cytotoxicity against human SK-MEL-5 cells after 48 hrs by SRB assay; conditions: SK-MEL-5, 48 h
HCT-15 = test: Cytotoxicity against human HCT15 cells after 48 hrs by SRB assay; conditions: HCT-15, 48 h
HL-60(TB) = test: Cytotoxicity against human HL-60(TB) cells after 48 hrs by SRB assay; conditions: HL-60, 48 h
HOP-92 = test: Cytotoxicity against human HOP92 cells after 48 hrs by SRB assay; conditions: HOP-92, 48 h
A498 = test: Cytotoxicity against human A498 cells after 48 hrs by SRB assay; conditions: A498, 48 h
PC-3 = test: Cytotoxicity against human PC3 cells after 48 hrs by SRB assay; conditions: PC-3, 48 h; how it was run: as §1
HOP-62 = test: Cytotoxicity against human HOP62 cells after 48 hrs by SRB assay; conditions: HOP-62, 48 h; how it was run: as §1
BT-549 = test: Cytotoxicity against human BT549 cells after 48 hrs by SRB assay; conditions: BT-549, 48 h
MOLT-4 = test: Cytotoxicity against human MOLT4 cells after 48 hrs by SRB assay; conditions: MOLT-4, 48 h
SNB-19 = test: Cytotoxicity against human SNB19 cells after 48 hrs by SRB assay; conditions: SNB-19, 48 h
OVCAR-4 = test: Cytotoxicity against human OVCAR4 cells after 48 hrs by SRB assay; conditions: OVCAR-4, 48 h
SNB-75 = test: Cytotoxicity against human SNB75 cells after 48 hrs by SRB assay; conditions: SNB-75, 48 h
LOX IMVI = test: Cytotoxicity against human LOXIMVI cells after 48 hrs by SRB assay
SF-268 = test: Cytotoxicity against human SF268 cells after 48 hrs by SRB assay; conditions: SF-268, 48 h
Malme-3M = test: Cytotoxicity against human MALME-3M cells after 48 hrs by SRB assay
NCI-H322M = test: Cytotoxicity against human NCI-H322M cells after 48 hrs by SRB assay
MCF7 = test: Cytotoxicity against human MCF7 cells after 48 hrs by SRB assay; conditions: MCF7, 48 h; how it was run: as §1

## COc1cc(/C=C/C(=O)N2CCN(C(=O)c3cc(OC)c(OC)c(OC)c3)CC2)ccc1OCCCOc1cc2c(cc1OC)C(=O)N1CCC[C@H]1C=N2
M14
  GI50: 320 nM
UACC-257
  GI50: 350 nM
SR
  GI50: 280 nM
NCI-H226
  GI50: 310 nM
OVCAR-8
  GI50: 450 nM
SK-OV-3
  GI50: 610 nM
KM12
  GI50: 210 nM
SF-295
  GI50: 310 nM
SK-MEL-28
  GI50: 200 nM
HCT-116
  GI50: 170 nM
NCI-H23
  GI50: 260 nM
NCI/ADR-RES
  GI50: 8910 nM
MDA-MB-468
  GI50: 70 nM
UO-31
  GI50: 2590 nM
OVCAR-5
  GI50: 290 nM
786-0
  GI50: 270 nM
UACC-62
  GI50: 160 nM
RXF 393
  GI50: 540 nM
SK-MEL-2
  GI50: 260 nM
OVCAR-3
  GI50: 210 nM
TK-10
  GI50: 290 nM
SN12C
  GI50: 270 nM
MDA-MB-435
  GI50: 180 nM
CAKI-1
  GI50: 2110 nM
COLO 205
  GI50: 190 nM
MDA-MB-231
  GI50: 230 nM
A549
  GI50: 1890 nM
IGROV-1
  GI50: 240 nM
EKVX
  GI50: 720 nM
ACHN
  GI50: 2540 nM
DU-145
  GI50: 330 nM
T47D
  GI50: 230 nM
NCI-H522
  GI50: 60 nM
CCRF-CEM
  GI50: 80 nM
HT-29
  GI50: 260 nM
SF-539
  GI50: 240 nM
K562
  GI50: 690 nM
[1]
  GI50: 230 nM
SW-620
  GI50: 170 nM
NCI-H460
  GI50: 240 nM
U-251
  GI50: 180 nM
HCC 2998
  GI50: 240 nM
SK-MEL-5
  GI50: 190 nM
HCT-15
  GI50: 2980 nM
HL-60(TB)
  GI50: 180 nM
HOP-92
  GI50: 490 nM
A498
  GI50: 190 nM
PC-3
  GI50: 730 nM
HOP-62
  GI50: 230 nM
BT-549
  GI50: 150 nM
MOLT-4
  GI50: 230 nM
SNB-19
  GI50: 380 nM
OVCAR-4
  GI50: 1070 nM
SNB-75
  GI50: 210 nM
LOX IMVI
  GI50: 240 nM
SF-268
  GI50: 240 nM
Malme-3M
  GI50: 170 nM
NCI-H322M
  GI50: 340 nM
MCF7
  GI50: 80 nM
